Measured values taken from publication PMC10613910 (Heliyon, 2023).

Key:
[1] = Pharmacokinetics of oral talazoparib in wild-type and ABCB1/ABCG2; format: in vivo, mouse; details: talazoparib 0.5 mg/kg p.o.; for Cmax: female, FVB, mouse, plasma, po, 0.5 mg/kg, mean (±SEM)
Procedure, shortened: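 Adult female FVB wild-type or Abcb1a/Abcb1b/Abcg2-deficient mice (12–20 weeks, 4–5 per group) given test compound 0.5 mg/kg by oral gavage; dosing solution 0.1 mg/mL in 10% dimethylacetamide/5% Solutol HS/85% PBS. Blood at 5, 15, 30 min and 1, 2, 4 h, submandibular then retro-orbital (isoflurane), terminal cardiac. Plasma methanol-precipitated, UHPLC-MS/MS with isotope-labelled IS; Cmax visual, AUC(0–4 h) log-linear trapezoidal.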

[2] = Influence of novobiocin pretreatment on talazoparib pharmacokinetics in mice; format: in vivo; details: female, FVB, mouse, plasma, po, 0.5 mg/kg, mean (±SEM), N=5; for AUC: 0-4 h
Procedure, shortened: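 Female mice aged 12–20 weeks (wild-type FVB or ABCB1A/ABCB1B/ABCG2-null), fasted 2 h. Pretreatment (50 mg/kg in 5% dextrose) or vehicle given by oral gavage 30 min before test compound (0.1 mg/mL in 10% dimethylacetamide/5% Solutol HS/85% PBS). Blood sampled 5 min–4 h. Plasma assayed by UHPLC-MS/MS with isotope-labelled internal standard. Cmax read from the curve; AUC0–4h by log-linear trapezoidal rule.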

[3] = Stability of talazoparib in mouse plasma QC samples; format: physicochemical; details: for Bench-top stability, mean deviation: ambient temperature (25 °C) for 6 h; for Bench-top stability, mean deviation / Auto-sampler stability, mean deviation / Re-injection stability, mean deviation: N=3; for Auto-sampler stability, mean deviation: auto-sampler at 4 °C for 24 h; for Re-injection stability, mean deviation: reanalyzed after 24 h in auto-sampler at 4 °C
Procedure, shortened: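 Spiked mouse plasma QC at low (1.5 ng/mL) and high (80 ng/mL) levels. Conditions: bench-top at ambient temperature 6 h; extracts held in autosampler at 4 °C 24 h; processed samples re-injected after 24 h at 4 °C; three cycles of −80 °C storage for 12 h with room-temperature thaw. Quantified by UHPLC-MS/MS with isotope-labelled IS; acceptable within 85–115% of nominal.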

[4] = clinical studies, oral; cited from earlier work
[5] = test system: ABCG2; details: mice with a deficiency of only ABCG2; cited from earlier work
[6] = test system: MDCKII cells overexpressing ABCG2; details: cited from earlier work
[7] = ABCB1/ABCG2(−/−) mice, novobiocin 50 mg/kg p.o. 30 min before talazoparib 0.5 mg/kg p.o.
[8] = wild-type mice, novobiocin 50 mg/kg p.o. 30 min before talazoparib 0.5 mg/kg p.o.

increase in AUC with deficiency of ABCB1 and ABCG2 ([1]; ABCB1/ABCG2(−/−) vs wild-type mice): ~1.3 fold
Cmax ([1]; ABCB1/ABCG2(−/−) mice, N=4): 350 ng/mL
Cmax ([1]; wild-type FVB mice, N=5): 360 ng/mL
AUC [2, 7]: 890 ng·h/mL
AUC [2, 8]: 615 ng·h/mL
Cmax ([2]; ABCB1/ABCG2(−/−) mice, co-treatment none (vehicle), talazoparib 0.5 mg/kg p.o.): 352 ng/mL
Cmax [2, 7]: 449 ng/mL
Cmax ([2]; wild-type mice, co-treatment none (vehicle), talazoparib 0.5 mg/kg p.o.): 472 ng/mL
Cmax [2, 8]: 414 ng/mL
time stable in mouse plasma samples at room temperature ([3]; bench-top, room temperature, mouse plasma): at least 6 h
auto-sampler and reinjection stability time ([3]; extracted samples at 4 °C in auto-sampler): at least 24 h
stability after repeated freeze and thaw cycles ([3]; mouse plasma samples, three freeze-thaw cycles): remained stable
Bench-top stability, mean deviation ([3]; nominal 1.5 ng/mL, mouse plasma): 2.15%
Auto-sampler stability, mean deviation ([3]; nominal 1.5 ng/mL): −4.34%
Re-injection stability, mean deviation ([3]; nominal 1.5 ng/mL): 0.64%
Bench-top stability, mean deviation ([3]; nominal 80 ng/mL, mouse plasma): −8.09%
Auto-sampler stability, mean deviation ([3]; nominal 80 ng/mL): −5.14%
Re-injection stability, mean deviation ([3]; nominal 80 ng/mL): 0.62%
SMILES: Cn1ncnc1[C@H]1c2n[nH]c(=O)c3cc(F)cc(c23)N[C@@H]1c1ccc(F)cc1 [Talazoparib]
terminal half-life [4]: ~50 h
levels of talazoparib in plasma [5]: unaltered
levels of talazoparib in cells [6]: unaltered
